From ChEMBL document CHEMBL6182834, “Dual EGFR and telomerase inhibitory potential of new triazole tethered Schiff bases endowed with apoptosis: design, synthesis, and biological assessments” (RSC Med Chem, 2025)

How the values were obtained:
[1] = Antiproliferative activity against human HNO 97 cell line assessed as growth inhibition at 100 ug/mL incubated for 48 hrs by SRB assay relative to control; type: functional; conditions: read-out: GI
Outline: (§1)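 SRB assay: cells seeded at 3×10^3/well, allowed 24 h to attach, then exposed to 100 µg/mL for 48 h, three wells per concentration, DMSO 1% v/v vehicle control. Cells fixed with 20% trichloroacetic acid and stained with 0.4% SRB, then OD read at 570 nm. Survival fraction taken as treated OD/control OD.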

[2] = system: FaDu; test: Antiproliferative activity against human FaDu cells assessed as growth inhibition at 100 ug/mL incubated for 48 hrs by SRB assay relative to control; type: functional; conditions: read-out: GI; outline: as §1
[3] = Cytotoxicity against human oral epithelial cells (OEC) assessed as growth inhibition at 100 ug/mL incubated for 48 hrs by SRB assay relative to control; type: toxicity, cell-based, Oral epithelial cell; conditions: at 100 µg/mL, read-out: GI; outline: as §1
[4] = Cytotoxicity against HSF cells assessed as growth inhibition at 100 ug/mL incubated for 48 hrs by SRB assay relative to control; type: toxicity, cell-based; conditions: human, at 100 µg/mL, read-out: GI; outline: as §1
[5] = system: A-375; test: Antiproliferative activity against human A-375 cells assessed as growth inhibition at 100 ug/mL incubated for 48 hrs by SRB assay relative to control; type: functional; conditions: read-out: GI; outline: as §1
[6] = system: MDA-MB-468; test: Antiproliferative activity against human MDA-MB-468 cells assessed as growth inhibition at 100 ug/mL incubated for 48 hrs by SRB assay relative to control; type: functional; conditions: read-out: GI; outline: as §1
[7] = system: HeLa; test: Antiproliferative activity against human HeLa cells assessed as growth inhibition at 100 ug/mL incubated for 48 hrs by SRB assay relative to control; type: functional; conditions: read-out: GI; outline: as §1
[8] = system: MG-63; test: Antiproliferative activity against human MG-63 cells assessed as growth inhibition at 100 ug/mL incubated for 48 hrs by SRB assay relative to control; type: functional; conditions: read-out: GI; outline: as §1
[9] = system: HCT-116; test: Cytotoxicity against human HCT-116 cells assessed as inhibition of cell growth incubated for 48 hrs by SRB assay; type: functional, cell-based; conditions: HCT-116, 48 h
Outline: (§2)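 Cells plated at 3×10^3/well and left 24 h to attach. Treated at 12.5, 25, 50 and 62.5 µg/mL for 48 h, three wells per concentration, with DMSO (1% v/v) vehicle control. Fixed with 20% TCA, stained with 0.4% SRB, OD read at 570 nm. Survival fraction = treated OD/control OD. IC50 from sigmoidal dose-response curve fitting.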

[10] = system: HepG2; test: Antiproliferative activity against human HepG2 cells assessed as growth inhibition at 100 ug/mL incubated for 48 hrs by SRB assay relative to control; type: functional; conditions: read-out: GI; outline: as §1
[11] = system: Caco-2; test: Antiproliferative activity against human Caco-2 cells assessed as growth inhibition at 100 ug/mL incubated for 48 hrs by SRB assay relative to control; type: functional; conditions: read-out: GI; outline: as §1
[12] = system: HCT-116; test: Antiproliferative activity against human HCT-116 cells assessed as growth inhibition at 100 ug/mL incubated for 48 hrs by SRB assay relative to control; type: functional; conditions: read-out: GI; outline: as §1
[13] = system: MCF7; test: Antiproliferative activity against human MCF7 cells assessed as growth inhibition at 100 ug/mL incubated for 48 hrs by SRB assay relative to control; type: functional; conditions: read-out: GI; outline: as §1
[14] = system: Huh-7; test: Antiproliferative activity against human Huh-7 cells assessed as growth inhibition at 100 ug/mL incubated for 48 hrs by SRB assay relative to control; type: functional; conditions: read-out: GI; outline: as §1
[15] = Cytotoxicity against human HNO 97 cell line assessed as inhibition of cell growth incubated for 48 hrs by SRB assay; type: functional, cell-based; conditions: HNO 97, 48 h; outline: as §2
[16] = system: HepG2; test: Cytotoxicity against human HepG2 cells assessed as inhibition of cell growth incubated for 48 hrs by SRB assay; type: functional, cell-based; conditions: HepG2, 48 h; outline: as §2
[17] = system: A-375; test: Cytotoxicity against human A-375 cells assessed as inhibition of cell growth incubated for 48 hrs by SRB assay; type: functional, cell-based; conditions: A-375, 48 h; outline: as §2

| Compound | inhibition of growth at 100 µg/mL [1] [%] | inhibition of growth at 100 µg/mL [2] [%] | inhibition at 48 h, 100 ug/mL [3] [%] | inhibition at 48 h, 100 ug/mL [4] [%] | inhibition of growth at 100 µg/mL [5] [%] | inhibition of growth at 100 µg/mL [6] [%] | inhibition of growth at 100 µg/mL [7] [%] | inhibition of growth at 100 µg/mL [8] [%] | IC50 [9] [µM] | inhibition of growth at 100 µg/mL [10] [%] | inhibition of growth at 100 µg/mL [11] [%] | inhibition of growth at 100 µg/mL [12] [%] | inhibition of growth at 100 µg/mL [13] [%] | inhibition of growth at 100 µg/mL [14] [%] | IC50 [15] [µM] | IC50 [16] [µM] | IC50 [17] [µM] |
| --- | --- | --- | --- | --- | --- | --- | --- | --- | --- | --- | --- | --- | --- | --- | --- | --- | --- |
| Cc1c(C(=O)N/N=C/c2ccccc2)nnn1-c1ccc(Br)cc1 | 89 | 83 | 23 | 4 | 72 | 65 | 79 | 75 | 16.9 | 72 | 37 | 87 | 87 | 67 |  |  |  |
| COc1cc(/C=N/NC(=O)c2nnn(-c3ccc(Br)cc3)c2C)cc(OC)c1OC | 68 | 73 | 52 | 51 | 60 | 76 | 60 | 67 |  | 76 | 64 | 82 | 72 | 75 |  |  |  |
| COc1ccc(/C=N/NC(=O)c2nnn(-c3ccc(F)cc3)c2C)cc1OC | 84 | 89 | 33 | 21 | 82 | 65 | 78 | 84 |  | 81 | 49 | 81 | 87 | 65 |  |  |  |
| COc1cc(/C=N/NC(=O)c2nnn(-c3ccc(Cl)cc3)c2C)cc(OC)c1OC | 74 | 69 | 25 | 34 | 63 | 59 | 42 | 38 |  | 43 | 53 | 64 | 50 | 78 |  |  |  |
| COc1cc(/C=N/NC(=O)c2nnn(-c3ccc(F)cc3)c2C)cc(OC)c1OC | 79 | 72 | 32 | 38 | 85 | 72 | 56 | 63 | 18.8 | 79 | 58 | 73 | 68 | 75 | 15.7 | 35.7 | 13.2 |
| Cc1c(C(=O)N/N=C/c2ccccc2)nnn1-c1ccc(F)cc1 | 74 | 70 | 16 | 14 | 42 | 44 | 52 | 68 |  | 54 | 20 | 74 | 80 | 37 |  |  |  |
